In the library only some 3.5% were active in any assay of this set; here they are far more common.
RGS4 act = RGS4 potentiation or activation. HEK293 M3R/inducible RGS4, carbachol calcium flux Fluo4; stronger effect = lower value. B-score at 10 µM. actives 0.92% (n = 310,000);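 active = B-score of the integrated calcium signal more than 4 SD below the library mean, with starting fluorescence not abnormally high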;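 note: negative B-score means reduced calcium response which marks RGS4 activation or potentiation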
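test system = HEK293 cells with stable M3R and inducible RGS4 | schedule = recording 10 s baseline at 1 Hz, 100 s post-agonist | technique = Fluo4-AM (2 µM) calcium-flux fluorescence, kinetic read | measure = Agonist-evoked peak-minus-minimum fluorescence over baseline, integrated ratio, B score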
MrgX1 agonist = activates human MrgX1 receptor signaling. MrgX1-HEK293 cells, Fluo-4 calcium fluorescence, agonist mode; stronger effect = higher value. B-score at 10 µM. actives 0.44% (n = 310,000);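 active = calcium response B-score plate-corrected fluorescence ratio at least 3 library SD, with starting fluorescence B-score inside 5 SD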
Target sequence (Q96LB2 whole entry, looked up): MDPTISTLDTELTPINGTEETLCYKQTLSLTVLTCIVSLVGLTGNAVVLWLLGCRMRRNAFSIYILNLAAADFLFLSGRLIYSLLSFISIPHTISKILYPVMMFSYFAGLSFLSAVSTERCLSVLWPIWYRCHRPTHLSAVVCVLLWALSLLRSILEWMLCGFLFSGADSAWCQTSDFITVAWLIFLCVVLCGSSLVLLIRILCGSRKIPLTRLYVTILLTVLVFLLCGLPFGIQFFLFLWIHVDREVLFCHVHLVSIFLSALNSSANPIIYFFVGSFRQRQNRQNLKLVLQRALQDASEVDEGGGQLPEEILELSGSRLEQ
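Material: MrgX1-expressing HEK293 cells / Dosing: compound as first of three additions / Incubation: overnight seeding, then 1 h dark dye loading / Signal: Fluo-4 NW calcium fluorescence / Evaluation: B-scored fluorescence response ratio / Benchmarks: positive and negative control wells on each plate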
RGS4 block = human RGS4 inhibition | P49798 | HEK293 M3R/RGS4 inducible, Fluo-4 calcium flux; stronger effect = higher value; triggered by carbachol at its EC20 | B-score at 10 µM | actives 0.45% (n = 310,000);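 active = B-score, a plate-corrected calcium signal, over three deviations above library mean, with baseline fluorescence within five deviations of library mean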;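 note: RGS4 expression induced by doxycycline in cells with stable M3 receptor; B-score is computed from the integrated fluorescence ratio over baseline after carbachol; higher B-score means a larger calcium signal and so more RGS4 inhibition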
Target sequence (P49798 whole entry, looked up): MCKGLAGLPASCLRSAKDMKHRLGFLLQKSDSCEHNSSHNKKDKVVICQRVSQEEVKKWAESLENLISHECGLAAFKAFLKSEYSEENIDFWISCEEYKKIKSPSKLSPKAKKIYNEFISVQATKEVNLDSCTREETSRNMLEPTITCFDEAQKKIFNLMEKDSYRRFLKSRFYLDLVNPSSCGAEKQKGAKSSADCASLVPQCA
MrgX1 allo act = allosterically activates human MrgX1 receptor signaling; Q96LB2; MrgX1-HEK293, Fluo-4 calcium flux, FDSS; stronger effect = higher value; actives 0.63% (n = 310,000); AID 588675; B-score at 10 µM;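 active = plate-corrected calcium response at least 3 library SD above typical, normal starting fluorescence, not activating the receptor alone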;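 note: compound read alongside a low EC10 to EC30 dose of BAM8-22 agonist; peak minus trough fluorescence over baseline measured at the second addition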
MrgX1 antag = antagonists of human MrgX1 receptor; Q96LB2; MRGX1-HEK293 calcium flux, Fluo-4, BAM8-22 antagonism; stronger effect = lower value; B-score at 10 µM; actives 1.3% (n = 310,000); AID 588676;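 active = calcium-response B-score plate-corrected more than 3 library SD below zero, starting fluorescence within 5 deviations, no agonist response on first addition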;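 note: peak minus trough fluorescence over baseline after final BAM8-22 challenge near maximal dose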
RGS4 inh valid = RGS4 inhibitor validation. shares compounds with RGS4 block. HEK293 M3R/RGS4, carbachol calcium Fluo-4 fluorescence; carbachol added at its EC20; 0 = buffer wells, 100 = carbachol control. calcium response, % at 10 µM. actives 65% (n = 1,700). AID 492999;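 active = duplicate-averaged calcium response above the buffer-only control mean plus 5 SD of those controls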;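 note: integrated fluorescence ratio F max minus min over baseline F0; higher response in RGS4-induced cells means RGS4 inhibition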
RGS4 uninduced = counter-screen for RGS4 inhibitors: effect in non-induced cells. HEK293 M3R non-induced, carbachol calcium Fluo-4; submaximal (EC20) carbachol stimulus; buffer wells 0%, carbachol control wells 100%. activity (percent), % at 10 µM. shares compounds with RGS4 block. actives 20% (n = 1,900); call rule not given here;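 note: RGS4 induction absent so cells express M3R without RGS4; higher means more calcium signal and flags a non-specific hit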
RGS4 inh ctr2 = second RGS4 inhibitor counter-screen in uninduced cells lacking carbachol. shares compounds with RGS4 block. calcium response (agonist-mode artifact), % at 10 µM. actives 22% (n = 1,900). AID 493001. HEK293 M3R/RGS4 non-induced, Fluo-4 calcium, no carbachol; normalised: buffer wells 0%, carbachol wells 100%;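 active = duplicate-averaged calcium rise in uninduced cells above buffer wells' mean plus 5 SD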
The depositor's hits bear a star; i = inactive; . = not tested or not shown.

SMILES	RGS4 act	MrgX1 agonist	RGS4 block	MrgX1 allo act	MrgX1 antag	RGS4 inh valid	RGS4 uninduced	RGS4 inh ctr2
CCN(CC)c1ccc(NC(=O)c2ccc3c(c2)OCO3)c(C)c1	i	i	i	i	i	.	.	.
Cc1cc(NS(=O)(=O)c2ccc(Nc3nc(-c4sc(N)nc4C)cs3)cc2)no1	i	i	i	i	i	.	.	.
CN(C)S(=O)(=O)c1ccc(C(=O)Nc2ccn(C)n2)cc1	i	i	i	i	i	.	.	.
O=C1C=C(NCCc2ccccc2)C2(CCCCC2)O1	i	i	i	i	i	.	.	.
CCn1c2ccccc2c2cc(NC(=O)CSc3nnc(-c4ccc(OC)c(OC)c4)n3N)ccc21	i	i	i	i	i	i	i	i
Oc1c(Br)cccc1/C=N/c1ncn[nH]1	i	i	4.67*	i	i	7.5%*	i	i
Cc1cccc2c1NC(=O)C2(c1ccc(O)cc1)c1ccc(O)cc1	i	i	8.57*	i	i	10.0%*	i	i
Cc1ccc(/C=N/NC(=O)NC2CCCCC2)o1	i	i	i	i	i	.	.	.
Cc1ccc(-n2[nH]c(C)c(C=Nc3ccc(S(=O)(=O)Nc4nccs4)cc3)c2=O)cc1C	i	i	i	i	i	.	i	i
CCCOc1ccc(-c2c(C(=O)N/N=C/c3ccc(C)cc3)nnn2-c2nonc2N)cc1	i	i	i	i	i	.	39.0%*	i
COCCC(=O)N1CCC(Oc2ccc(C(=O)N3CCC[C@H]3CO)cc2)CC1	i	i	i	i	i	.	.	.
O=C(/C=C\NCC(=O)c1ccccc1)c1ccc2ccccc2c1	i	i	6.52*	i	i	16.5%*	30.0%*	i
CC(OC(=O)Cn1cnc2ccccc2c1=O)C(=O)NCc1ccccc1 (stereo not given)	i	i	i	i	i	.	.	.
O=C(NC1CCCCCC1)c1ccc(Br)o1	i	i	i	i	i	.	.	.
Cc1ccc(C(=O)C2C(c3ccc(-c4ccccc4[N+](=O)[O-])o3)NC(=O)NC2(O)C(F)(F)F)cc1 (stereo not given)	i	i	i	i	i	.	i	i
C/C(=C\C(=O)c1ccc(Cl)cc1)Nc1ccc(Br)cc1	i	i	i	i	i	.	.	.
O=C(CSc1nnc2ccc(-c3cccnc3)nn12)Nc1ccccc1	i	i	i	i	i	.	.	.
C=CCNC(=O)COC(=O)c1nc2nccc(C)n2n1	i	i	i	i	i	.	i	i
COCCCn1c(SCC(=O)NNC(=O)c2cccc(O)c2)nnc1-c1ccncc1	i	i	i	i	i	.	.	.
Cc1cccc(OCC(=O)Nc2ccccc2N2CCCCC2)c1C	i	i	i	i	i	.	.	.
CC(=O)Oc1cccc(N2C(=O)c3ccc(C(=O)Nc4c[nH]c(=O)[nH]c4=O)cc3C2=O)c1	i	i	i	i	i	.	.	.
CCOc1cc(/C=N/N=C(N)N)ccc1OCc1ccc(Cl)cc1	i	i	i	i	i	.	.	.
N#Cc1ccccc1S(=O)(=O)N1CCN(S(=O)(=O)c2ccc(Br)c(C(=O)O)c2)CC1	i	i	i	i	i	.	.	.
COC(=O)c1c(NC(=O)CC2SC(N)=NC2=O)sc2c1CCC(C(C)(C)C)C2 (stereo not given)	i	i	12*	i	i	43.0%*	i	i
CCOC(=O)CNC(=O)CSc1nnc(NC(=O)c2ccccc2Cl)s1	i	i	i	i	i	.	.	.
SMILES	RGS4 act	MrgX1 agonist	RGS4 block	MrgX1 allo act	MrgX1 antag	RGS4 inh valid	RGS4 uninduced	RGS4 inh ctr2
COc1cc(/C=C2\SC(=Nc3ccc(N4CCOCC4)cc3)N(C)C2=O)ccc1OC(C)C(=O)O (stereo not given)	i	i	6.06*	i	i	7.5%*	i	i
CCn1c(COc2ccc(OC)cc2)nc2ccccc21	i	i	i	i	i	.	.	.
CN(CCn1ccnc1)Cc1cn(Cc2ccccc2)nc1-c1ccc2c(c1)OCO2	i	i	i	i	i	.	.	.
Cc1c(C(=O)Oc2cccc3cccnc23)cccc1[N+](=O)[O-]	i	i	10.2*	i	i	56.5%*	i	i
CNC(=O)c1ccc(CNC(=O)OCc2ccccc2)cc1	i	i	i	i	i	.	.	.
O=C(CCn1cccn1)N1CCCC(N2CCN(c3cccc(Cl)c3)CC2)C1 (stereo not given)	i	i	i	i	i	.	.	.
CCc1noc(C)c1C(=O)OCC(=O)N(C)c1c(N)n(Cc2ccccc2)c(=O)[nH]c1=O	i	i	i	i	i	.	.	.
NC(=O)c1ccc(NC(=O)CSc2nnc(-c3ccncc3)n2Cc2ccco2)cc1	i	i	i	i	i	.	.	.
COc1ccc(N(CC(=O)Nc2cccc(C(C)=O)c2)S(=O)(=O)c2ccc(NC(C)=O)cc2)cc1	i	i	i	i	i	.	.	.
COC(=O)c1c(NC(=O)CC2SC(N)=NC2=O)sc2c1CCC(C)C2 (stereo not given)	i	i	i	i	i	.	i	i
Cc1ccc(C)c(/C=C/C(=O)c2ccccc(=O)c2O)c1	i	i	7.5*	i	i	14.5%*	i	39.5%*
Cc1cc(NS(=O)(=O)c2ccc(Nc3nc(-c4ccc(C)c(C)c4)cs3)cc2)no1	i	i	i	i	i	i	33.5%*	i
COc1ccc2c(c1OC)C(=O)OC2Nc1nc(-c2ccc(-c3ccccc3)cc2)cs1 (stereo not given)	i	i	i	i	i	i	i	8.0%*
CN(CC(=O)Nc1ccc(F)cc1)C(=O)CN1C(=O)NC2(CCCc3ccccc32)C1=O (stereo not given)	i	i	i	i	i	.	.	.
N#CC(C(=O)NC1CC1)c1nc2ccccc2nc1N1CCCC1 (stereo not given)	i	i	i	i	i	.	.	.
